Measured values taken from PMC9476207 (ACS Omega, 2022).

Experiments:
Test in all cases: NCI-60 single-dose antiproliferative screen
Assay type in all cases: cell-based
UO-31 = conditions: Homo sapiens, UO-31, 48 h, read-out: growth percent
Method in brief: (§1)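 Cells grown in RPMI 1640 with 5% FBS and 2 mM L-glutamine, plated and held 24 h at 37 °C; time-zero plates TCA-fixed. DMSO stocks were diluted in gentamicin-containing medium to a final 10^-5 M, with a DMSO-only control. Exposure 48 h, 5% CO2. Adherent cells TCA-fixed 1 h at 4 °C, stained with 0.4% SRB, solubilised in 10 mM Trizma base, read at 515 nm. Growth percent derived from ODtzero, ODtest and ODctrl.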

SK-MEL-5 = conditions: Homo sapiens, SK-MEL-5, 48 h, read-out: growth percent
Method in brief: as §1

MDA-MB-468 = conditions: Homo sapiens, MDA-MB-468, 48 h, read-out: growth percent
Method in brief: (§2)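 NCI-60 protocol. Lines were grown in RPMI 1640 with 5% FBS and 2 mM L-glutamine, plated and incubated 24 h at 37 °C; time-zero plates were TCA-fixed. The test compound was dissolved in DMSO, diluted in medium with 50 μg/mL gentamicin and given once at a final 10^-5 M (DMSO control) for 48 h. Cells were fixed with cold TCA (1 h, 4 °C) and stained with 0.4% SRB in 1% acetic acid for 10 min. Dye was dissolved in 10 mM Trizma base and read at 515 nm. Growth percent was calculated from time-zero, test and control ODs.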

RPMI-8226 = conditions: Homo sapiens, RPMI-8226, 48 h, read-out: growth percent
Method in brief: as §2

HCT-15 = conditions: Homo sapiens, HCT-15, 48 h, read-out: growth percent
Method in brief: as §2

COLO205 = conditions: Homo sapiens, COLO 205, 48 h, read-out: growth percent
Method in brief: as §2

HCC-2998 = conditions: Homo sapiens, HCC 2998, 48 h, read-out: growth percent
Method in brief: as §2

MCF-7 = conditions: Homo sapiens, MCF7, 48 h, read-out: growth percent
Method in brief: as §2

HT29 = conditions: Homo sapiens, HT-29, 48 h, read-out: growth percent
Method in brief: as §2

KM12 = conditions: Homo sapiens, KM12, 48 h, read-out: growth percent
Method in brief: as §2

T-47D = conditions: Homo sapiens, T47D, 48 h, read-out: growth percent
Method in brief: as §1

CAKI-1 = conditions: Homo sapiens, CAKI-1, 48 h, read-out: growth percent
Method in brief: as §2

OVCAR-5 = conditions: Homo sapiens, OVCAR-5, 48 h, read-out: growth percent
Method in brief: as §2

SF-295 = conditions: Homo sapiens, SF-295, 48 h, read-out: growth percent
Method in brief: as §2

NCI-H460 = conditions: Homo sapiens, NCI-H460, 48 h, read-out: growth percent
Method in brief: as §2

SK-OV-3 = conditions: Homo sapiens, SK-OV-3, 48 h, read-out: growth percent
Method in brief: as §1

MDA-MB-435 = conditions: Homo sapiens, MDA-MB-435, 48 h, read-out: growth percent
Method in brief: as §2

UACC-62 = conditions: Homo sapiens, UACC-62, 48 h, read-out: growth percent
Method in brief: as §1

SR = conditions: Homo sapiens, 48 h, read-out: growth percent
Method in brief: as §1

NCI-H522 = conditions: Homo sapiens, NCI-H522, 48 h, read-out: growth percent
Method in brief: as §2

NCI-H226 = conditions: Homo sapiens, NCI-H226, 48 h, read-out: growth percent
Method in brief: as §2

LOX IMVI = conditions: Homo sapiens, 48 h, read-out: growth percent
Method in brief: as §2

EKVX = conditions: Homo sapiens, 48 h, read-out: growth percent
Method in brief: as §2

K-562 = conditions: Homo sapiens, K562, 48 h, read-out: growth percent
Method in brief: as §2

SK-MEL-2 = conditions: Homo sapiens, SK-MEL-2, 48 h, read-out: growth percent
Method in brief: as §1

786-0 = conditions: Homo sapiens, 786-0, 48 h, read-out: growth percent
Method in brief: as §2

NCI-H23 = conditions: Homo sapiens, NCI-H23, 48 h, read-out: growth percent
Method in brief: as §2

TK-10 = conditions: Homo sapiens, TK-10, 48 h, read-out: growth percent
Method in brief: as §1

BT-549 = conditions: Homo sapiens, BT-549, 48 h, read-out: growth percent
Method in brief: as §2

HS 578T = conditions: Homo sapiens, 48 h, read-out: growth percent
Method in brief: as §2

SNB-19 = conditions: Homo sapiens, SNB-19, 48 h, read-out: growth percent
Method in brief: as §1

HOP-92 = conditions: Homo sapiens, HOP-92, 48 h, read-out: growth percent
Method in brief: as §2

RXF 393 = conditions: Homo sapiens, RXF 393, 48 h, read-out: growth percent
Method in brief: as §2

NCI/ADR-RES = conditions: Homo sapiens, 48 h, read-out: growth percent
Method in brief: as §2

MALME-3M = conditions: Homo sapiens, 48 h, read-out: growth percent
Method in brief: as §2

U251 = conditions: Homo sapiens, U-251, 48 h, read-out: growth percent
Method in brief: as §1

| SMILES | activity at 10 µM (UO-31) | activity at 10 µM (SK-MEL-5) | activity at 10 µM (MDA-MB-468) | activity at 10 µM (RPMI-8226) | activity at 10 µM (HCT-15) | activity at 10 µM (COLO205) | activity at 10 µM (HCC-2998) | activity at 10 µM (MCF-7) | activity at 10 µM (HT29) | activity at 10 µM (KM12) | activity at 10 µM (T-47D) | activity at 10 µM (CAKI-1) | activity at 10 µM (OVCAR-5) | activity at 10 µM (SF-295) | activity at 10 µM (NCI-H460) | activity at 10 µM (SK-OV-3) | activity at 10 µM (MDA-MB-435) | activity at 10 µM (UACC-62) | activity at 10 µM (SR) | activity at 10 µM (NCI-H522) | also measured |
| --- | --- | --- | --- | --- | --- | --- | --- | --- | --- | --- | --- | --- | --- | --- | --- | --- | --- | --- | --- | --- | --- |
| COc1cc(CNC(=O)CCCC/C=C/C(C)C)ccc1OCc1cn(-c2ccc(F)cc2)nn1 [14h, (E)-N-(4-((1-(4-Fluorophenyl)-1H-1,2,3-triazol-4-yl)methoxy)-3-methoxybenzyl)-8-methylnon-6-enamide] | 86% | 83.7% | 68.2% | 68.4% | 89.6% | 120% | 110% | 89.3% | 106% | 94.5% | 73.8% | 88.4% | 97.6% | 90.5% | 75.7% | 86.4% | 98.8% | 71.9% | 76.7% | 70.2% | activity at 10 µM (NCI-H226): 74.2%; activity at 10 µM (LOX IMVI): 84.2%; activity at 10 µM (EKVX): 72.7%; activity at 10 µM (K-562): 68.7%; activity at 10 µM (SK-MEL-2): 111%; activity at 10 µM (786-0): 83.7%; activity at 10 µM (NCI-H23): 81.4%; activity at 10 µM (TK-10): 103%; activity at 10 µM (BT-549): 91%; activity at 10 µM (HS 578T): 77.7%; activity at 10 µM (SNB-19): 81.3%; activity at 10 µM (HOP-92): 66.2%; activity at 10 µM (RXF 393): 95.3%; activity at 10 µM (NCI/ADR-RES): 70.6%; activity at 10 µM (MALME-3M): 103%; activity at 10 µM (U251): 83.9% |
| COc1cc(CNC(=O)CCCC/C=C/C(C)C)ccc1OCc1cn(-c2ccc(C(F)(F)F)cc2)nn1 [14g, (E)-N-(3-Methoxy-4-((1-(4-(trifluoromethyl)phenyl)-1H-1,2,3-triazol-4-yl)methoxy)benzyl)-8-methylnon-6-enamide] | 92.8% | 97.1% | 70.2% | 53.4% | 59.7% | 72.6% | 94.8% | 80.7% | 79% | 81.2% | 84.5% | 85.8% | 96.6% | 90.9% | 16.7% | 91.3% | 107% | 84.3% | 70.4% | 75.6% | activity at 10 µM (NCI-H226): 53.6%; activity at 10 µM (LOX IMVI): 60.3%; activity at 10 µM (EKVX): 88.2%; activity at 10 µM (K-562): 76.3%; activity at 10 µM (SK-MEL-2): 95.1%; activity at 10 µM (786-0): 2.94%; activity at 10 µM (NCI-H23): 94.6%; activity at 10 µM (TK-10): 20.4%; activity at 10 µM (BT-549): 80.4%; activity at 10 µM (HS 578T): 70.7%; activity at 10 µM (SNB-19): 76.1%; activity at 10 µM (HOP-92): 13.8%; activity at 10 µM (RXF 393): 90.2%; activity at 10 µM (NCI/ADR-RES): 48.2%; activity at 10 µM (MALME-3M): 99.7%; activity at 10 µM (U251): 46.7% |
